The values that follow come from ChEMBL document CHEMBL4011617, “Ugi Reaction-Derived α-Acyl Aminocarboxamides Bind to Phosphatidylinositol 3-Kinase-Related Kinases, Inhibit HSF1-Dependent Heat Shock Response, and Induce Apoptosis in Multiple Myeloma Cells” (J Med Chem, 2017).

SMILES strings stand for the structures. The source made the active and inactive calls. No cut-off for these calls is given here.

The test system of test [1] is INA-6. As to the kind of experiment: Inhibition of heat shock response in human INA-6 cells assessed as reduction in HSF-1 mediated upregulation of the heat shock protein HSP27 at 50 uM preincubated for 4 hrs followed by HSP90 inhibitor and HSR inducer NVP-AUY922 addition measured after 4 hrs by Western blot method. The class given is functional, cell-based. Summed up:
(§1)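 INA-6 myeloma cells pretreated with test compound for 4 h, then co-treated with the HSP90 inhibitor/HSR inducer NVP-AUY922 for a further 4 h. Cells harvested; HSP72, HSP27, HSF1 or phospho-HSF1 probed by Western blot with β-actin as loading control. DMSO-only cells were the negative control; NVP-AUY922-only cells were the positive control.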
(In general: A western blot detects proteins with antibodies after separation by electrophoresis.)

Test [2] concerns INA-6. As to the kind of experiment: Inhibition of heat shock response in human INA-6 cells assessed as reduction in HSF-1 mediated upregulation of the heat shock protein HSP72 at 50 uM preincubated for 4 hrs followed by HSP90 inhibitor and HSR inducer NVP-AUY922 addition measured after 4 hrs by ELISA. The test is classed as functional, cell-based. The method, boiled down: (§2)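 HSP72 quantified by ELISA in the same protein lysates used for Western blots. INA-6 cells received compound for 4 h, then NVP-AUY922 co-treatment for 4 h more to stimulate HSF1. DMSO-only and NVP-AUY922-only cells served as negative and positive controls.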
For orientation: In an ELISA, binding on a coated surface is turned into a signal by an enzyme label.

The test system of test [3] is INA-6. As to the kind of experiment: Inhibition of heat shock response in human INA-6 cells assessed as reduction in HSF-1 mediated upregulation of the heat shock protein HSP72 at 50 uM preincubated for 4 hrs followed by HSP90 inhibitor and HSR inducer NVP-AUY922 addition measured after 4 hrs by Western blot method. The test is classed as functional, cell-based. Summed up:
as §1

For test [4], the system named is INA-6. The test can be described thus: Effect on NVP-AUY922-induced HSF-1 mRNA expression in human INA-6 cells at 50 uM preincubated for 4 hrs followed by NVP-AUY922 addition measured after 4 hrs by RT-PCR method. The class given is functional, cell-based. Summed up: (§3)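 INA-6 cells exposed to compound for 4 h, then co-treated with 10 nM NVP-AUY922 for another 4 h. Total RNA isolated; HSP27, HSP72 and HSF1 transcripts measured by real-time PCR and normalized to α-tubulin. Means and standard deviations from three independent experiments.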

Test [5] deals with INA-6. The test can be described thus: Induction of apoptosis in human INA-6 cells up to 50 uM after 72 hrs by annexin V-FITC/propidium iodide staining-based flow cytometry method. The class given is functional, cell-based. Summed up:
(§4)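 INA-6 cells incubated three days with DMSO or increasing compound concentrations. Viability read by annexin V-FITC/propidium iodide staining and flow cytometry. Double-negative (viable) fractions used to fit dose-response curves from three independent experiments; mean ± SD reported.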
(In general: A flow cytometer gives signals particle by particle.)

The target in test [6] is T1, Heat shock factor protein 1 (Homo sapiens) (UniProt Q00613).
T1 sequence (whole entry): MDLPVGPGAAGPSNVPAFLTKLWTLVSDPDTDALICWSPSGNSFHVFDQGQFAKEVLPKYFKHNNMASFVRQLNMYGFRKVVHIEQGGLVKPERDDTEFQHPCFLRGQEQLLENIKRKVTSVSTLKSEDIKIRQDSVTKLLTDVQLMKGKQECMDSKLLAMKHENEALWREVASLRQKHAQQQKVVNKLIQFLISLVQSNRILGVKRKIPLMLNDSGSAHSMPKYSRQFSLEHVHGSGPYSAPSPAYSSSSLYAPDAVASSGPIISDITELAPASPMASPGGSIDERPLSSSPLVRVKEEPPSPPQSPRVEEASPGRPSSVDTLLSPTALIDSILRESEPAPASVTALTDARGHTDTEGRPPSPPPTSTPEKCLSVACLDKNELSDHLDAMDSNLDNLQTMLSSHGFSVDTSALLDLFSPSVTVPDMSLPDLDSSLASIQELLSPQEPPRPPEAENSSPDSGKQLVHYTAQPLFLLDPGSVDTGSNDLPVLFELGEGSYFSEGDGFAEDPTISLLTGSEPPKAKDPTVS
As to the kind of experiment: Inhibition of NVP-AUY922-induced HSF-1 phosphorylation at S326 residue in human INA-6 cells at 25 uM preincubated for 4 hrs followed by NVP-AUY922 addition measured after 4 hrs by Western blotting method. The test is classed as cell-based. Summed up: as §1

Test [7] has as its system INA-6. As to the kind of experiment: Inhibition of heat shock response in human INA-6 cells assessed as reduction in HSF-1 mediated upregulation of the heat shock protein HSP27 at 25 uM preincubated for 4 hrs followed by HSP90 inhibitor and HSR inducer NVP-AUY922 addition measured after 4 hrs by Western blot method. The test is classed as functional, cell-based. The method, boiled down: as §1

Test [8] relates to INA-6. The test can be described thus: Inhibition of heat shock response in human INA-6 cells assessed as reduction in HSF-1 mediated upregulation of the heat shock protein HSP72 at 25 uM preincubated for 4 hrs followed by HSP90 inhibitor and HSR inducer NVP-AUY922 addition measured after 4 hrs by Western blot method. The class given is functional, cell-based. The method, boiled down: as §1

Test [9] has as its system INA-6. As to the kind of experiment: Inhibition of heat shock response in human INA-6 cells assessed as reduction in HSF-1 mediated upregulation of the heat shock protein HSP72 at 25 uM preincubated for 4 hrs followed by HSP90 inhibitor and HSR inducer NVP-AUY922 addition measured after 4 hrs by ELISA. The test is classed as functional, cell-based. The method, boiled down:
as §2

In test [10] the test system is INA-6. The test can be described thus: Induction of apoptosis in human INA-6 cells at 6.3 to 8.6 uM after 72 hrs by annexin V-FITC/propidium iodide staining-based flow cytometry method. The test is classed as functional, cell-based. The method, boiled down:
as §4

The subject of test [11] is INA-6. As to the kind of experiment: Effect on NVP-AUY922-induced HSF-1 mRNA expression in human INA-6 cells at 25 uM preincubated for 4 hrs followed by NVP-AUY922 addition measured after 4 hrs by RT-PCR method. The test is classed as functional, cell-based. The method, boiled down:
as §3

In test [12] the test system is INA-6. The test can be described thus: Inhibition of heat shock response in human INA-6 cells assessed as reduction in HSF-1 mediated upregulation of the heat shock protein HSP27 at 25 uM preincubated for 4 hrs followed by HSP90 inhibitor and HSR inducer NVP-AUY922 addition measured after 4 hrs.
For test [13], the system named is INA-6. The test can be described thus: Downregulation of NVP-AUY922-induced HSF-1 protein expression in human INA-6 cells at 25 uM preincubated for 4 hrs followed by NVP-AUY922 addition measured after 4 hrs by Western blot method. The test is classed as functional, cell-based. The method, boiled down:
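INA-6 cells were pre-treated with compound for 4 h, then co-treated with the HSP90 inhibitor NVP-AUY922 for an additional 4 h. Cells were harvested and blotted for HSP72, HSP27, HSF1 or phospho-HSF1, with β-actin as the loading control. DMSO-only cells served as the negative control and NVP-AUY922-only cells as the positive control.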

Test [14] relates to INA-6. As to the kind of experiment: Induction of apoptosis in human INA-6 cells preincubated for 4 hrs followed by NVP-AUY922 addition measured after 68 hrs by annexin V-FITC/propidium iodide staining-based flow cytometry method. The class given is functional, cell-based. The method, boiled down: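 INA-6 cells received DMSO or test compound for 72 h. At 4 h, DMSO or 10 nM NVP-AUY922 was added for the remaining 68 h. Viable fraction measured by annexin V-FITC/PI flow cytometry and expressed relative to the matching DMSO controls; means ± SD of three independent experiments.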

The test system of test [15] is INA-6. The test can be described thus: Inhibition of heat shock response in human INA-6 cells assessed as reduction in HSF-1 mediated upregulation of the heat shock protein HSP27 at 50 uM preincubated for 4 hrs followed by HSP90 inhibitor and HSR inducer NVP-AUY922 addition measured after 4 hrs by ELISA. The test is classed as functional, cell-based.

In the case of `COc1ccc(/C=C/C(=O)N(Cc2ccc(OC)cc2)C(C(=O)NCc2ccccc2)c2ccccc2Br)cc1` (racemic), the “activity call (active/not active) for inhibition of HSP27 upregulation” value in [1] is “inactive”. In addition, in test [2], the “HSP72 upregulation inhibition (active/not active)” value is “inactive”. In addition, the “heat shock response inhibition (active/not active)” value in test [3] is “inactive”. Also, the outcome in test [4] and in test [5] was inactive.

As to `NCCOCCOCCNCCOc1ccc(C(C(=O)NCc2ccccc2)N(C(=O)CCc2ccccc2)C2CC2)cc1` (centres undefined), the inhibition entry in [6], in [7], in test [8], in [9] and in test [12] was “Active” in each case. The outcome in test [10], in test [13] and in test [14] was Active. For the same compound, the result in test [11] was inactive.

Turning to `O=C(NCc1ccccc1)C(c1ccc(O)cc1)N(C(=O)CCc1ccccc1)C1CC1` (racemic), in test [1], the “activity call (active/not active) for inhibition of HSP27 upregulation” value was “inactive”. Further, in test [2], the “HSP72 upregulation inhibition (active/not active)” value was “inactive”. Besides, the “heat shock response inhibition (active/not active)” value in test [3] and in [15] was “inactive” each time. Moreover, in test [4], the outcome was inactive.
